The source of these data is ChEMBL document CHEMBL2069215, “Synthesis and biological evaluation of novel triazoles and isoxazoles linked 2-phenyl benzothiazole as potential anticancer agents” (Bioorg Med Chem Lett, 2012).

A word on the IC50: it is the concentration that gives 50% inhibition. Read a low IC50 as greater potency.

Activity calls are given as the source filed them. The rule behind the calls is not given here.

Test [1] concerns COLO 205. The test is described as follows: Cell cycle arrest in human COLO205 cells assessed as accumulation at S phase at 8 uM after 24 hrs by FACS analysis (reference value: 3.56 +/- 0.40%). It counts as functional. In outline: (§1)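 Colo-205 human colon cancer cells were exposed to 8 or 16 µM for 24 h alongside untreated controls. They were then analysed by flow cytometry (FACS) for cell-cycle distribution as percent of cells in G0, G1, S and G2/M. The G0 population was taken as apoptotic cells.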
In general terms: Flow cytometry measures light scatter and fluorescence of single cells or particles in a stream.

Test [2] concerns COLO 205. As to the kind of experiment: Cell cycle arrest in human COLO205 cells assessed as accumulation at G1 phase at 8 uM after 24 hrs by FACS analysis (reference value: 71.02 +/- 1.00%). It is filed as functional. The procedure, abridged: as §1
In test [3] the test system is COLO 205. The test is described as follows: Cell cycle arrest in human COLO205 cells assessed as accumulation at S phase at 16 uM after 24 hrs by FACS analysis (reference value: 3.56 +/- 0.40%). It counts as functional. The procedure, abridged: as §1
Test [4] deals with COLO 205. The test is described as follows: Cell cycle arrest in human COLO205 cells assessed as accumulation at G1 phase at 16 uM after 24 hrs by FACS analysis (reference value: 71.02 +/- 1.00%). It is filed as functional. In outline:
as §1

Test [5] concerns COLO 205. The test is described as follows: Cell cycle arrest in human COLO205 cells assessed as accumulation at G2/M phase at 8 uM after 24 hrs by FACS analysis (reference value: 23.09 +/- 1.01%). It is filed as functional. The procedure, abridged:
as §1

Test [6] has as its system MCF7. As to the kind of experiment: Cytotoxicity against human MCF7 cells after 24 hrs by MTT assay. It is filed as functional, cell-based. Particulars: MCF7, 24 h. The procedure, abridged:
(§2)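 A549 lung adenocarcinoma, Colo-205 colon and MCF-7 breast carcinoma cells were exposed to compounds at 1 to 64 µM for 24 h. Viability was read by MTT assay, and IC50 values were derived from it.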

Test [7] concerns COLO 205. The test is described as follows: Induction of apoptosis in human COLO205 cells assessed as accumulation at G0 phase at 8 uM after 24 hrs by FACS analysis (reference value: 2.28%). It is filed as functional. In outline: as §1
The test system of test [8] is COLO 205. The test is described as follows: Cytotoxicity against human COLO205 cells after 24 hrs by MTT assay. It is filed as functional, cell-based. The settings on record: COLO 205, 24 h. In outline: as §2
On the technique in general: Tetrazolium assays rely on reduction of a dye to a coloured formazan, in cell work by metabolically active cells.

Test [9] concerns MCF-10A. The test is described as follows: Cytotoxicity against human MCF10A cells after 24 hrs by MTT assay. It is filed as cell-based.
Test [10] concerns A549. The test is described as follows: Cytotoxicity against human A549 cells after 24 hrs by MTT assay. The settings on record: A549, 24 h. It is filed as functional, cell-based. The procedure, abridged: as §2
Test [11] concerns COLO 205. As to the kind of experiment: Induction of apoptosis in human COLO205 cells assessed as accumulation at G0 phase at 16 uM after 24 hrs by FACS analysis (reference value: 2.28%). It counts as functional. In outline:
as §1

The subject of test [12] is COLO 205. As to the kind of experiment: Cell cycle arrest in human COLO205 cells assessed as accumulation at G2/M phase at 16 uM after 24 hrs by FACS analysis (reference value: 23.09 +/- 1.01%). It is filed as functional. In outline: as §1
Test [13] deals with COLO 205. As to the kind of experiment: Induction of apoptosis in human COLO205 cells assessed as degradation of procaspase 8 at 8 uM after 24 hrs by Western blot analysis. It is filed as functional, cell-based. In outline: (§3)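 Colo-205 cells were treated at 8 or 16 µM for 24 h and lysed. Western blots of the lysates were probed with antibodies to procaspase-8, procaspase-9, active caspase-3 and cleaved (active) PARP.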
Background: A western blot detects proteins with antibodies after separation by electrophoresis.

The test system of test [14] is COLO 205. As to the kind of experiment: Induction of apoptosis in human COLO205 cells assessed as degradation of procaspase 9 at 8 uM after 24 hrs by Western blot analysis. It is filed as functional, cell-based. The procedure, abridged:
as §3

Test [15] has as its system COLO 205. The test is described as follows: Induction of apoptosis in human COLO205 cells assessed as increase in caspase 3 expression at 8 uM after 24 hrs by Western blot analysis. It counts as functional, cell-based. The procedure, abridged: as §3
Test [16] concerns COLO 205. The test is described as follows: Induction of apoptosis in human COLO205 cells assessed as increase in PARP expression at 8 uM after 24 hrs by Western blot analysis. It is filed as functional, cell-based. The procedure, abridged:
as §3

For the compound `COc1ccc(-c2nc3cc(F)ccc3s2)cc1OC`, the Activity in [1] turned out to be 3.21%; in test [2], 70.04%; in test [3], 4.31%; in test [4], 52.82%; in [5] it was 22.5%; in [7], 4.15%. Further, the Activity in test [11] is 27.17%; in test [12] it was 15.6%. For the same compound, the IC50 in test [6] is 20.2 µM; in test [8] it was 13.9 µM; in test [9], 25.2 µM; in [10] it was 15.9 µM.
Take `Cc1ccc(-c2cc(COc3ccccc3-c3nc4ccccc4s3)on2)cc1`: the IC50 in test [6] is 27.5 µM; in test [8], 14.2 µM; in test [9], 26.4 µM; in [10], 16.4 µM.
With `COc1cc(-c2cc(COc3ccccc3-c3nc4ccccc4s3)on2)cc(OC)c1OC`, the IC50 was 25.6 µM in test [6], 17.5 µM in test [8], 42.9 µM in test [9] and 22.9 µM in [10].
Regarding `COc1ccc(-c2cc(COc3ccccc3-c3nc4ccccc4s3)on2)cc1`, the IC50 in test [6] came to 22.1 µM; in test [8], 20.7 µM; in test [9], 34.1 µM; in [10] it was 24.1 µM.
In the case of `Fc1ccccc1-c1cc(COc2ccccc2-c2nc3ccccc3s2)on1`, the half-inhibitory concentration (IC50) was 23.9 µM in [6], 18.3 µM in test [8], 42.5 µM in test [9] and 22.5 µM in [10].
The like results for `Fc1ccc(-n2cc(COc3ccccc3-c3nc4ccccc4s3)nn2)cc1Cl` were, in that order, 27.3 µM, 14.4 µM, 26.3 µM and 16.3 µM.
`Brc1ccc(-c2cc(COc3ccccc3-c3nc4ccccc4s3)on2)cc1`: the IC50 is 20 µM in [6], 16.4 µM in [8], 29.2 µM in test [9] and 19.2 µM in [10].
Take `FC(F)(F)C(F)(F)C(F)(F)C(F)(F)C(F)(F)C(F)(F)CCn1cc(COc2ccccc2-c2nc3ccccc3s2)nn1`: the Activity turned out to be 3.09% in test [1]; 73.66% in test [2]; 4.42% in [3]; 61.36% in test [4]; 20.53% in test [5]; 2.72% in [7]. In addition, the Activity turned out to be 11.91% in [11] and 22.3% in test [12]. In addition, the IC50 in [6] was 19.8 µM; in [8], 14.2 µM; in test [9], 35.1 µM; in test [10] it was 15.1 µM.
`FC(F)(F)Oc1ccc(-c2cc(COc3ccccc3-c3nc4ccccc4s3)on2)cc1`: the IC50 in test [6] was 26.6 µM; in test [8], 19.9 µM; in [9], 43.9 µM; in test [10] it was 23.9 µM.
The like results for `Fc1ccc(-n2cc(COc3ccccc3-c3nc4ccccc4s3)nn2)cc1` were, in that order, 26.2 µM, 18.9 µM, 33.3 µM and 23.3 µM.
Consider `FC(F)(F)C(F)(F)C(F)(F)C(F)(F)C(F)(F)C(F)(F)C(F)(F)C(F)(F)CCn1cc(COc2ccccc2-c2nc3ccccc3s2)nn1`, for which the Activity came out at 4.43% in test [1]; 72% in test [2]; 3.79% in test [3]; 46.57% in [4]; 20.22% in [5]; 3.3% in test [7]. For the same compound, the figures for the Activity in [11] and in [12] were 34.45% and 15.18%, respectively. For the same compound, the half-inhibitory concentration (IC50) was 19.2 µM in test [6], 12.2 µM in test [8], 33.1 µM in test [9] and 13.1 µM in [10].
With `Clc1ccc(-c2cc(COc3ccccc3-c3nc4ccccc4s3)on2)cc1`, the IC50 in test [6] was 23.8 µM; in test [8], 16.4 µM; in [9] it was 38.8 µM; in test [10], 18.8 µM.
For `FC(F)(F)c1cccc(-n2cc(COc3ccccc3-c3nc4ccccc4s3)nn2)c1`, the Activity in test [1] amounted to 3.37%; in test [2], 70.91%; in test [3], 2.68%; in test [4] it was 45.77%; in test [5], 21.68%; in test [7], 4.02%. In addition, the Activity in [11] amounted to 40.7%; in [12], 10.67%. Moreover, the IC50 in test [6] came to 18.9 µM; in test [8], 10.8 µM; in [9], 31.1 µM; in test [10], 11.1 µM. Besides, the outcome in [13], in [14], in test [15] and in [16] was Active.
For `c1ccc(-n2cc(COc3ccccc3-c3nc4ccccc4s3)nn2)cc1`, the IC50 in test [6] was found to be 26.2 µM; in test [8], 16.6 µM; in test [9], 36.4 µM; in [10] it was 16.4 µM.
